From ChEMBL document CHEMBL2346643, “Semisynthetic studies identify mitochondria poisons from botanical dietary supplements--geranyloxycoumarins from Aegle marmelos” (Bioorg Med Chem, 2013)
Activity calls are given as the source filed them. The calls are words filed in the database; no cut-off is given here.

Experiments:
T47D [1] = assay: Antiproliferative activity against human T47D cells at 1 to 10 uM after 48 hrs by SRB assay; format: functional, cell-based
Method in brief: (§1)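 T47D or MDA-MB-231 breast tumor cells were exposed to 1, 3, 10 and 30 μM for 48 h or 144 h (6 d). For the 6 d exposure, medium was replaced after 3 days with fresh medium containing compound. Stocks were 4 mM in 2-propanol, with final solvent below 0.75%. Viability was measured by sulforhodamine B and expressed as % inhibition of the untreated control: [1−(OD treated/OD control)]×100.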

MDA-MB-231 = assay: Antiproliferative activity against human MDA-MB-231 cells at 1 to 10 uM after 48 hrs by SRB assay; format: functional, cell-based; method in brief: as §1
T47D [2] = assay: Inhibition of mitochondrial ETC complex 1 in human T47D cells assessed as inhibition of oxygen consumption at 10 uM after 2 hrs by Clarke-type electrode analysis; format: cell-based
Method in brief: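 T47D cells were pretreated with 10 μM compound, or 0.01 μM rotenone, for 2 h. Cells were then detached and washed, and the oxygen consumption rate was measured with a Clarke-type electrode. Results are % inhibition relative to untreated controls.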

T47D [3] = assay: Inhibition of mitochondrial ETC complex 1 in human T47D cells assessed as inhibition of oxygen consumption at 10 uM after 10 mins by Clarke-type electrode analysis; format: cell-based
Method in brief: (§2)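 For acute exposure, intact T47D cells received compound at 3, 10 or 30 μM for 5–10 min. Oxygen consumption was then measured with a Clarke-type electrode, with rotenone at 1–100 nM as control. Results are % inhibition of the untreated rate, averaged over two independent experiments with deviation from the average.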

T47D [4] = assay: Inhibition of mitochondrial ETC complex 1 in human T47D cells assessed as inhibition of oxygen consumption at 30 uM after 5 to 10 mins by Clarke-type electrode analysis; format: cell-based; method in brief: as §2
[5] = target: T1, Mitochondrial complex I (NADH dehydrogenase) (Homo sapiens) (UniProt P03923+O95299+O00217+P03901+P56556+P03886+O95139+O00483+Q86Y39+P17568+P03891+O75306+P03915+P51970+O43674+P03905+P03897+O14561+O15239+O43181+O43676+O43677+O43678+O43920+O75251+O75380+O75438+O75489+O95167+O95168+O95169+O95178+O95182+O95298+O96000+P19404+P28331+P49821+P56181+Q16718+Q16795+Q8N183+Q9BU61+Q9NRX3+Q9NX14+Q9P032+Q9P0J0+Q9UI09+Q9Y375+Q9Y6M9); assay: Inhibition of mitochondrial ETC complex 1 in human T47D cells assessed as inhibition of 1% O2-induced HIF1 activation at 30 uM incubated for 30 mins prior to 1% O2-challenge measured after 16 hrs by luciferase reporter assay; format: cell-based
Method in brief: (§3)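 pHRE-luc reporter transfected T47D cells were exposed for 16 h to hypoxia (1% O2) or to chemical hypoxia (10 μM 1,10-phenanthroline) in the presence of compound. The highest concentration tested was 30 μM. Luciferase signal was expressed as % inhibition of the induced control. IC50 and 95% CI came from one representative concentration-response experiment run in triplicate. Cycloheximide at 10 μM served as control.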

[6] = target: T1, Mitochondrial complex I (NADH dehydrogenase) (Homo sapiens); assay: Inhibition of mitochondrial ETC complex 1 in human T47D cells assessed as inhibition of 1,10-phenanthroline-induced HIF1 activation at 30 uM incubated for 30 mins prior to 1,10-phenanthroline-challenge measured after 16 hrs by luciferase reporter assay; format: cell-based; method in brief: as §3
[7] = target: Mitochondrial complex I (NADH dehydrogenase); assay: Inhibition of mitochondrial ETC complex 1 in human T47D cells assessed as inhibition of 1,10-phenanthroline-induced HIF1 activation incubated for 30 mins prior to 1,10-phenanthroline-challenge measured after 16 hrs by luciferase reporter assay; format: cell-based; method in brief: as §3
[8] = target: Mitochondrial complex I (NADH dehydrogenase); assay: Inhibition of mitochondrial ETC complex 1 in human T47D cells assessed as inhibition of 1% O2-induced HIF1 activation incubated for 30 mins prior to 1% O2-challenge measured after 16 hrs by luciferase reporter assay; format: cell-based; method in brief: as §3

SMILES: CCCCCC/C=C\CCCCCCCCCC(=O)O[C@H](CC/C(C)=C/COc1ccc2ccc(=O)oc2c1)C(C)(C)O [R-(+)-MARMIN-6'-CIS-VACCENOATE]
- Activity (T47D [1]): Active
- Activity (MDA-MB-231): Active
- inhibition (T47D [2]): -6%
- inhibition (T47D [3]): 5%
- inhibition (T47D [4]): 20%
- inhibition [5]: 20%
- inhibition [6]: 20%
- IC50 [7]: > 30 µM
- IC50 [8]: > 30 µM
